The nature of series [1]: folding enthalpy; higher = less favourable; fluorescence melt of hairpins on a sequencing array, two-state fit. Conditions: sodium 0.088 M. In a few lines:
(§1)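 Cy3 signals were normalised both to pre-quench Cy3 and to control constructs. They came from library hairpins carrying annealed Cy3 and quencher oligos on a sequenced MiSeq flow cell, imaged in 50 mM Na-HEPES pH 8.0, 25 mM NaCl, in 2.5 °C steps up to 60 °C. Bootstrapped two-state fits gave melting temperature and folding enthalpy, and four replicates were combined by inverse variance. Fitted temperatures were then raised by 9.35 °C to match UV melts.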

A short description of series [2]: melting temperature; fluorescence melt of hairpins on a sequencing array, two-state fit, raised by 9.35 °C to match UV melts. Conditions: sodium 0.088 M. In a few lines: as §1

Drawing on the array DNA melting data of Ke et al. (doi:10.1101/2024.01.08.574731), this text covers folding enthalpy and Tm for 37 sequences.

For the sequence GGGATCCGAAAGGACCC (((.(((....)))))), the folding enthalpy in series [1] is -36.5 kcal/mol. Also, the Tm in series [2] came out at 55.7 °C.

In the case of GGGATCGAAAGATACCCC ((((((....)))..))), the folding enthalpy in series [1] was -18.1 kcal/mol. The Tm in series [2] was 51.6 °C.

On to GGGATCGAAAGATGCCCC ((((((....)))..))), for which, in series [1], the folding enthalpy was -15 kcal/mol. The Tm in series [2] stood at 49.2 °C.

GGGATCGAAAGATGTCCC ((((((....)))..))): in series [1], the folding enthalpy was -17.3 kcal/mol. In addition, in series [2], the Tm worked out at 35.9 °C.

In the case of GGGATCGGAAACGACCCC (((.(((....))).))), the folding enthalpy in series [1] was -37.5 kcal/mol. In series [2], the Tm came out at 52.4 °C.

On to GGGATCGGAAACGGTCTC (.((.((....)).)).), for which the folding enthalpy in series [1] was -22.1 kcal/mol. For the same sequence, the Tm in series [2] was found to be 39.6 °C.

GGGATGACGAAAGTCCCC (((..(((....)))))): in series [1], the folding enthalpy was -18.4 kcal/mol. Besides, the Tm in series [2] was determined as 42.9 °C.

In the case of GGGATGGGAAACCATCCC (((((((....))))))), in series [1], the folding enthalpy was -41.5 kcal/mol. In addition, the Tm in series [2] worked out at 67.4 °C.

Regarding GGGATGGGAAACTGTCCC ((((..(....)..)))), the folding enthalpy in series [1] is -31.3 kcal/mol. Besides, in series [2], the Tm amounted to 43.5 °C.

On to GGGATTCGAAAGAACCCC (((.(((....))).))), for which the folding enthalpy in series [1] was -34 kcal/mol. Further, the Tm in series [2] turned out to be 49.9 °C.

Take GGGATTGGAAACAATCCC (((((((....))))))): the folding enthalpy in series [1] is -41.9 kcal/mol. The Tm in series [2] was 60.5 °C.

Consider GGGATTGGAAACAGTCTC (.((.((....)).)).), for which, in series [1], the folding enthalpy is -13 kcal/mol. Further, the Tm in series [2] was found to be 27.7 °C.

For GGGATTGGAAACGATTCC ((.((.(....).)).)), the folding enthalpy in series [1] was -21 kcal/mol. Besides, the Tm in series [2] worked out at 36.9 °C.

Turning to GGGCAACGAAAGTTCCCC (((.(((....))).))), the folding enthalpy in series [1] was -20.2 kcal/mol. Further, in series [2], the Tm is 47.2 °C.

In the case of GGGCAAGAAATTGCCC ((((((....)))))), in series [1], the folding enthalpy is -33.9 kcal/mol. In series [2], the Tm is 63.6 °C.

With GGGCAGCCGAAAGGCCCC (((..(((....)))))), the folding enthalpy in series [1] is -15.1 kcal/mol. Moreover, in series [2], the Tm came out at 48.1 °C.

As to GGGCAGCGAAAGCTACCC (((.(((....))).))), the folding enthalpy in series [1] is -31.2 kcal/mol. For the same sequence, in series [2], the Tm turned out to be 57.1 °C.

GGGCATCGAAAGATCCC (((.(((....)))))): the folding enthalpy in series [1] is -30.4 kcal/mol. Moreover, the Tm in series [2] was determined as 50.4 °C.

As to GGGCATGGAAACACGCCC ((((.((....)).)))), the folding enthalpy in series [1] is -45.3 kcal/mol. Moreover, the Tm in series [2] came to 51.8 °C.

As to GGGCATGGAAACGTGTCC ((.((.(....).)).)), the folding enthalpy in series [1] was -29 kcal/mol. For the same sequence, in series [2], the Tm is 45 °C.

Turning to GGGCCAGGAAACCGACCC (((.(.(....).).))), in series [1], the folding enthalpy was -20.9 kcal/mol. In series [2], the Tm turned out to be 34.6 °C.

For the sequence GGGCCCGAAAGGGCACCC ((((((....)))..))), the folding enthalpy in series [1] was -9.72 kcal/mol. Further, the Tm in series [2] stood at 65 °C.

GGGCCCGCGAAAGCGCCC (((..(((....)))))): in series [1], the folding enthalpy was -15.6 kcal/mol. For the same sequence, the Tm in series [2] was found to be 55.8 °C.

Consider GGGCCCGGAAACGGGCTC (.(((((....))))).), for which the folding enthalpy in series [1] was -12.2 kcal/mol. Moreover, the Tm in series [2] came to 68 °C.

With GGGCCGACGAAAGTCCCC (((..(((....)))))), the folding enthalpy in series [1] was -12 kcal/mol. Besides, the Tm in series [2] stood at 43.8 °C.

On to GGGCCGCCGAAAGGCCCC (((..(((....)))))), for which the folding enthalpy in series [1] was -13.6 kcal/mol. In addition, the Tm in series [2] was found to be 64.1 °C.

Regarding GGGCCTGGAAACAGACCC (((.(((....))).))), the folding enthalpy in series [1] was -38.6 kcal/mol. In series [2], the Tm was found to be 50.9 °C.

GGGCCTGGAAACAGGTCC ((.((((....)))).)): in series [1], the folding enthalpy is -36.4 kcal/mol. Besides, the Tm in series [2] amounted to 65 °C.

As for GGGCCTGGAAACGGGCTC (.(((.(....).))).), the folding enthalpy in series [1] is -24 kcal/mol. In addition, the Tm in series [2] was 50.2 °C.

As for GGGCGACGAAAGTCCCC (((.(((....)))))), the folding enthalpy in series [1] is -27.5 kcal/mol. For the same sequence, the Tm in series [2] came to 55.4 °C.

Turning to GGGCGAGGAAACTCGCTC (.(((((....))))).), in series [1], the folding enthalpy is -15.8 kcal/mol. In addition, the Tm in series [2] turned out to be 58.1 °C.

As to GGGCGAGGAAACTTGCCC ((((.((....)).)))), the folding enthalpy in series [1] was -45.6 kcal/mol. Further, the Tm in series [2] amounted to 59.1 °C.

In the case of GGGCGCCGAAAGGCACCC (((.(((....))).))), the folding enthalpy in series [1] is -22.8 kcal/mol. In series [2], the Tm is 67.5 °C.

In the case of GGGCGCGAAAGCGAACCC ((((((....)))..))), the folding enthalpy in series [1] was -14 kcal/mol. In addition, the Tm in series [2] was 59.3 °C.

GGGCGCGAAAGCGCTCCC ((((((....)))..))): in series [1], the folding enthalpy was -9.05 kcal/mol. Besides, in series [2], the Tm is 53.6 °C.

Take GGGCGGGCGAAAGCCCCC (((..(((....)))))): in series [1], the folding enthalpy was -11.5 kcal/mol. Also, in series [2], the Tm was 51.2 °C.

For GGGCGTCGAAAGACACCC (((.(((....))).))), the folding enthalpy in series [1] is -43.8 kcal/mol. The Tm in series [2] was found to be 58.9 °C.
